IDH1 R132H inh – inhibitors of IDH1 R132H reductase, primary screen, biochemical, plate reader, single point; Isocitrate dehydrogenase [NADP] cytoplasmic (Homo sapiens), O75874; diaphorase/resazurin fluorescence, 60 min; inhibition, % at 10 µM; hit rate 0.18% among 70,000; in the data active means inhibition above about 34%; inconclusive means no clear call, values can overlap the other calls; inactive means below about 11%;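 further: 0% = DMSO and 100% = no enzyme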
GASC1 inh – inhibitors of GASC-1 (KDM4C) histone demethylase, primary screen, biochemical, single concentration HTS; Lysine-specific demethylase 4C (Homo sapiens), Q9H3R0; GST-KDM4C 2-372, H3K9me3 peptide, LANCE TR-FRET; inhibition, % at 12.5 µM; hit rate 0.15% among 96,000;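 active means mean replicate inhibition above about 25%, with at least 55% of replicates also reaching it, limit read from the data, passing the limit was not always enough; inconclusive means only one of those two conditions met; inactive means neither condition met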
Target sequence (Q9H3R0 2-372 limits assumed): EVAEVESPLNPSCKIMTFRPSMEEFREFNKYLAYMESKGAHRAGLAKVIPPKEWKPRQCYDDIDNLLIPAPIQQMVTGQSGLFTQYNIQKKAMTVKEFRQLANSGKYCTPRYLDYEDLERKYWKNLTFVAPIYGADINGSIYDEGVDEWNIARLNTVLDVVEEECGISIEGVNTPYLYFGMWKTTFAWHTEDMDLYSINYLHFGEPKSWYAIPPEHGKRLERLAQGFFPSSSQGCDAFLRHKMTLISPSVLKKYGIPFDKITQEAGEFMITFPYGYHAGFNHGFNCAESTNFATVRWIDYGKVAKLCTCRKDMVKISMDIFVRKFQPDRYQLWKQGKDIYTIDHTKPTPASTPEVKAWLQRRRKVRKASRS
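Assay system: GST-GASC-1 enzyme fragment 2-372 | Amount: 10 nM enzyme | Medium: HEPES buffer, pH 7.5, plus ascorbate | Reagent: H3K9me3 peptide substrate, Fe(II), 2-oxoglutarate | Doses: Single-point compound screen | Incubation: 30 min demethylation and 1 h detection at room temperature | Measured by: LANCE TR-FRET, excitation 340 nm, emissions 618 and 671 nm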
T cruzi growth-1 – T. cruzi intracellular proliferation inhibitors, primary screen, cell-based, beta-gal Tulahuen parasites, NIH3T3 host, luminescence | T. cruzi beta-gal in NIH3T3, GalScreen luminescence, 90 h | inhibition, % at 8.34 µM | hit rate 5.9% among 77,000 | AID 624255, 2012;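 active means mean inhibition above about 93%, with at least 55% of replicates each passing it, limit read from the data, passing the limit was not always enough; inconclusive means only one of those two conditions holds; inactive means neither condition holds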
Pf Dd2 growth – P. falciparum Dd2 growth inhibitors, primary screen, SYBR Green fluorescence, single dose replicates | 72 h; stronger effect = lower value | activity change, % at 10 µM | hit rate 2.3% among 94,000; in the data active means activity change below about -80%; inconclusive means no clear call, values can overlap the other calls
T cruzi growth-2 – T. cruzi intracellular proliferation inhibitors, confirmation, cell-based, NIH3T3 host, beta-gal parasite, luminescence, cherry-pick | shares compounds with T cruzi growth-1 | T. cruzi beta-gal in NIH3T3, GalScreen luminescence, 90 h | inhibition, % at 8.35 µM | hit rate 72% among 5,600 | AID 651739, 2012;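 active means mean replicate inhibition above about 95% and at least 55% of replicates individually reaching it, limit read from the data; inconclusive means only one of the two criteria is met; inactive means neither criterion is met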
T cruzi growth-3 – inhibitors of intracellular T. cruzi replication, confirmation, NIH3T3 host cells, beta-gal parasites, cherry-pick, set 2 | shares compounds with T cruzi growth-1 | T. cruzi beta-gal in NIH3T3, GalScreen luminescence, 90 h | inhibition, % at 2.09 µM | hit rate 21% among 5,600 | AID 651740, 2012;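 active means mean inhibition above about 95%, with at least 55% of replicates also reaching it, limit read from the data; inconclusive means meets just one of the two conditions; inactive means meets neither condition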;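 further: plate controls were neutral control median for no effect and positive control median for full effect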
3T3 cytotox – cytotoxicity in mouse NIH/3T3 fibroblasts, confirmation, cytotoxicity control for T. cruzi proliferation inhibitor project, cell-based, cherry-pick, single point. cytotoxicity (signal decrease), % at 8.35 µM. hit rate 14% among 5,600. shares compounds with T cruzi growth-1. NIH/3T3 viability, CellTiter-Glo ATP luminescence, 90 h;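 active means mean signal decrease across replicates above about 35% based on untreated-well scatter, with enough replicates individually passing, limit read from the data; inconclusive means no rule stated though some were filed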;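 further: 0% = median of neutral control wells and 100% = median of positive control wells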
3T3 cytotox 2 – NIH/3T3 fibroblast cytotoxicity, confirmation, cytotoxicity control, cell-based, cherry-pick, single point, set 2 | hit rate 56% among 5,600 | shares compounds with T cruzi growth-1 | AID 651744, 2012 | inhibition, % at 24.9 µM | NIH/3T3 viability, CellTiter-Glo ATP luminescence, 90 h;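 active means mean loss of cell viability signal at or above a set limit, and enough replicates individually reaching it; inconclusive means meets only the mean limit or only the replicate share; inactive means meets neither condition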;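 further: 0% = median of neutral control wells and 100% = median of positive control wells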
Numbers without * were called inactive; ? = inconclusive; . = no result shown; + = active, no number. An excerpt weighted towards active compounds, which were near 5.9% of everything screened.

SMILES | IDH1 R132H inh | GASC1 inh | T cruzi growth-1 | Pf Dd2 growth | T cruzi growth-2 | T cruzi growth-3 | 3T3 cytotox | 3T3 cytotox 2
COc1ccc([N+](=O)[O-])cc1NC(=O)CS(=O)(=O)Cc1ccccc1 | 0 | . | . | . | . | . | . | .
C[C@@H]1CN([C@@H](C)CO)C(=O)c2cc(NC(=O)Nc3cccc4ccccc34)ccc2O[C@@H](C)CCCCO[C@H]1CN(C)C | -14 | -1 | 99* | 33 | 40 | -48 | -1 | -15
C[C@H]1CN([C@@H](C)CO)S(=O)(=O)c2ccc(-c3ccncc3)cc2O[C@H]1CN(C)Cc1ccccn1 | . | 1 | 103* | -12 | 97* | 86 | 0 | 28*
Cc1cc([N+](=O)[O-])ccc1NC(=O)CSc1n[nH]c(-c2ccc(Cl)cc2)n1 | 1 | . | . | . | . | . | . | .
CC(C)(C)[S@](=O)N1Cc2cc(C(=O)NCc3ccccc3F)nc(-c3cccc(-c4ccncc4)c3)c2[C@@H]1CCO | 0 | -1 | 99* | -77 | 102* | 90 | 20 | 103*
CCC(C)C(=O)c1c(O)cc2c(c1O)CC(CC=C(C)C)C(C)(C)O2 (stereo not given) | 9 | . | . | . | . | . | . | .
CC(/C=C/C(=O)NO)=C\c1cccc(OCc2ccc(COc3ccc4ccncc4c3)cc2)c1 | 0 | . | . | . | . | . | . | .
COc1ccc(C#Cc2ccc3c(c2)O[C@@H](CN(C)C(=O)NC2CCCCC2)[C@@H](C)CN([C@H](C)CO)S3(=O)=O)cc1 | 0 | -5 | ? | -81* | 95* | 113* | -11 | 18
CCCN(C)C[C@@H]1Oc2cc(C#Cc3ccccc3F)ccc2S(=O)(=O)N([C@@H](C)CO)C[C@H]1C | 0 | 1 | ? | -48 | 107* | 79 | 11 | 105*
C[C@@H]1CCCCO[C@H](CN(C)Cc2ccc3c(c2)OCO3)[C@H](C)CN([C@@H](C)CO)C(=O)c2cc(NC(=O)Nc3cccc4ccccc34)ccc2O1 | -7 | -3 | 116* | -78 | 92 | 103* | 24 | 103*
CCC(=O)N1CCCCN2[C@@H](CO)[C@H](c3ccc(-c4cccc(C#N)c4)cc3)[C@@H]2C1 | . | 1 | 107* | 27 | 85 | 77 | 29 | 61*
CN1[C@H](C(=O)NC2CCCCC2)[C@@H](CO)[C@@H]2Cn3c(ccc(-c4cccc(F)c4)c3=O)[C@@H]21 | . | 4 | ? | -6 | 1 | 34 | 8 | 16
COc1ccc(S(=O)(=O)N[C@H]2C=C[C@@H](CC(=O)N3CCC(Cc4ccccc4)CC3)O[C@H]2CO)cc1 | 0 | 0 | 110* | -37 | 59 | 31 | 10 | 70*
COC(=O)CCCCCCC(=O)N/N=C/c1cc(Br)c(O)c(Br)c1 | 1 | . | . | . | . | . | . | .
